Experimental data from PMC5592695 (Journal of medicinal chemistry, 2016).

Columns and labels:
[1] = tested on: R4A monoclonal antibody (anti-dsDNA) binding to DWEYS peptide; assay: Competitive inhibition ELISA: R4A antibody binding to DWEYS-coated plates; set-up: species or system mouse
How it was run: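 D-DWEYS peptide at 20 µg/mL in PBS pH 7.2 coated overnight at 37 °C, uncovered; blocked with 3% BSA/PBS 1 h at 37 °C. R4A (20 µg/mL) preincubated with test compound at varying concentrations 1 h at 37 °C, then added to washed wells 1 h at 37 °C. AP-goat anti-mouse IgG 1:1000, 1 h RT; pNPP substrate 30–60 min; absorbance at 405 nm.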

[2] = tested on: R4A antibody binding to murine glomeruli; assay: Kidney glomeruli R4A binding assay; set-up: species or system mouse; settings: R4A 20 µg/mL preincubated with compound at 50 µM
How it was run: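 Glomeruli isolated from mice and adhered to glass slides. R4A was preincubated with test compound for 1 h at 37 °C, then applied to the glomeruli for 1 h at room temperature. Slides were washed with PBS. Bound antibody was detected with FITC-conjugated anti-mouse IgG and imaged by fluorescence microscopy.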

[3] = tested on: NZB/W F1 mice (SLE model); assay: NZB/W F1 lupus model efficacy testing; format: in vivo, mouse
How it was run: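 Female NZB/W F1 mice, randomised to groups (initially n = 10/group), dosed from 22 weeks of age, before severe proteinuria, with test compound or vehicle at 5 mg kg−1 day−1 as two daily ip injections (2.5 mL/kg each). Weekly body weight; proteinuria every 2 weeks; serum stored at −70 °C. Blinded kidney histology scored glomerular sclerosis, cellularity, crescents and interstitial inflammation.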

[4] = tested on: R4A antibody neurotoxicity in hippocampal neurons; assay: Neurotoxicity model: R4A injected into hippocampus, TUNEL staining; format: in vivo; settings: R4A 20 µg/mL preincubated with 50 µM compound, injected into mouse hippocampus
How it was run: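 Male C57BL/6 mice (30–34 g) under 2.5% avertin ip received a 2 µL stereotaxic injection into the dorsal hippocampus (CA1) of R4A (20 µg/mL) preincubated with vehicle or test compound (50 µM).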

[5] = Preliminary pharmacokinetics after intravenous or oral dosing; format: in vivo; settings: iv 1 mg/kg or oral gavage 10 mg/kg, male CD-1 mice
[6] = 5 mg/kg chronic dosing, NZB/W F1 mice, versus vehicle

Compound | Inhibition of R4A / anti-dsDNA antibody binding in ELISA (qualitative) [1] | R4A binding to glomerular antigens [2] | Neurotoxic effect of R4A (TUNEL staining, neuronal apoptosis) [4] | further results
Cc1c(O)cccc1C(=O)N[C@@H](CSc1ccccc1)[C@H](O)CN1C[C@H]2CCCC[C@H]2C[C@H]1C(=O)NC(C)(C)C [Compound 2, nelfinavir, reference compound] | dose-dependently inhibited the binding of anti-dsDNA antibodies to target antigens | diminished binding to glomerular antigens |  | 
Cc1cccc(C)c1OCC(=O)N[C@@H](Cc1ccccc1)[C@@H](O)C[C@H](Cc1ccccc1)NC(=O)[C@H](C(C)C)N1CCCNC1=O [Compound 3, lopinavir] | dose-dependently inhibited the binding of anti-dsDNA antibodies to target antigens |  |  | 
CC(C)(C)NC[C@@H]1CC2CCCCC2CN1C[C@@H](O)[C@H](Cc1ccccc1)NC[C@H](CCN)NCC1Nc2ccccc2CC1O (stereo partly drawn) [Compound 5, 2-{[3-Amino-1-({1-benzyl-3-[3-(tert-butylamino-methyl)-octahydro-isoquinolin-2-yl]-2-hydroxy-propylamino}-methyl)-propylamino]-methyl}-1,2,3,4-tetrahydro-quinolin-3-ol] |  | decreased the binding of R4A to kidney tissue | abrogated this neurotoxic effect | Onset of disease ([3]; 5 mg kg−1 day−1 b.i.d. ip, NZB/W F1 mice): delayed onset of disease (26–36 weeks); Body weights versus vehicle ([3]; 5 mg kg−1 day−1 in two daily ip injections, female NZB/W F1 mice from 22 weeks of age): similar; Kidney histology [3, 6]: preserved histology; Mouse IgG staining (autoantibody deposition) in glomeruli [3, 6]: significantly less staining for mouse IgG; Serum anti-DWEYS reactivity ([3]; 5 mg/kg chronic dosing, NZB/W F1 mice, versus vehicle sera): higher anti-DWEYS reactivity; Combined kidney pathology score ([3]; blinded histopathology, 60 weeks, versus vehicle, p < 0.05): significantly lower standard combined pathology scores; PK profile (comparative) [5]: exhibited the best PK profile; Tolerability in PK study [5]: well tolerated at the administered dose levels
Cc1c(O)cccc1CN[C@@H](CSc1ccccc1)[C@H](O)CN1C[C@H]2CCCC[C@H]2C[C@H]1CNC(C)(C)C [Compound 6, 3-({3-[3-(tert-Butylaminomethyl)octahydroisoquinolin-2-yl]-2-hydroxy-1-phenylsulfanylmethylpropylamino}methyl)-2-methylphenol] |  | decreased the binding of R4A to kidney tissue | abrogated this neurotoxic effect | 
CNCCCN[C@H](CN[C@@H](Cc1ccccc1)C[C@H](O)[C@H](Cc1ccccc1)NCCOc1c(C)cccc1C)C(C)C [Compound 7, 2-[2-(2,6-Dimethylphenoxy)ethylamino]-5-[3-methyl-2-(3-methylaminopropylamino)butylamino]-1,6-diphenylhexan-3-ol] |  | decreased the binding of R4A to kidney tissue |  | 
saquinavir [Compound 1, reference compound] | dose-dependently inhibited the binding of anti-dsDNA antibodies to target antigens | diminished binding to glomerular antigens |  | 
